This data set relates to MS2 coat protein. As to the kind of experiment: apparent Kd, MS2 coat protein; higher = weaker binding; RNA-MaP array; FMN 200 µM where present. Put shortly:
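The titrant was SNAP-549-labelled MS2 coat protein, run from 0.7 or 1.5 nM in doubling steps to 3 µM. It was applied to designs transcribed by stalled E. coli RNA polymerase on Illumina sequencing-chip clusters, without ligand first and then with constant ligand, in 100 mM Tris-HCl pH 7.5, 80 mM KCl, 4 mM MgCl2, BSA, DTT, yeast tRNA and Tween-20. The apparent Kd is the median of filtered per-cluster binding-curve fits, with green signal normalised to red-channel RNA signal and control-cluster median Fmax.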

The mark [1] stands for this setting: designed as: ON switch for flavin mononucleotide, no ligand.
[2] abbreviates: ligand present: flavin mononucleotide, designed as: ON switch for flavin mononucleotide.
Where [3] appears, read: designed as: OFF switch for flavin mononucleotide, no ligand.
Setting [4] is: ligand present: flavin mononucleotide, designed as: OFF switch for flavin mononucleotide.

The apparent Kd is a dissociation constant that holds for the conditions of the assay.

For “AAAAGACAUGAGGAUCACCCAUGUAAAAACAUAGGAGGAUAUGUCAUGAAAAAAGACUUGACAGAAGGCCUUUGUC”, the “apparent Kd” value is, setting by setting: under setting [1], 164 nM; under setting [2], 65.4 nM.
The matching figures for “UAGGAGUACGUAGGAUAUGUAGGAUAUUCCUACAUGAGGAUCACCCAUGUUAGCAUGGAAGAAGGACAGAAGGACGUGCUCCUU”: 1090 nM and 16.1 nM.
In the case of “AGUAGAUCAGGAUAUACGUAAAUGGUAAUUAUGUAACUUAUACAUGAGGAUCACCCAUGUAGAAGGGAUCUACA”, the “apparent Kd” value by setting is: under setting [3], 19.4 nM; under setting [4], 51.9 nM.
As for “ACAGAGCCUGACAUGAGGAUCACCCAUGUUAGAUUGUUAUGUUAGGAUAUUGUCUAGCAACUAGACAAGAAGGGAUGCUCUGUG”, the “apparent Kd” value runs as follows: under setting [1], 20.1 nM; under setting [2], 14.3 nM.
Take “AGCUAGUCAGGAUAUACGUGCAUGUCAAAAGACGUGAAGGGACAUGAGGAUCACCCAUGUAGAAGGGACUAGCA”: the “apparent Kd” value was 54.5 nM under setting [3] and 231 nM under setting [4].
Take “AAAUUGCUAGAGGAUAUCGGAUAGGAUUUAUUGCGAGAAGGCUGGACAUGAGGAUCACCCAUGUUCUGUUGGGA”: the “apparent Kd” value runs as follows: under setting [3], 23.9 nM; under setting [4], 36.6 nM.
The matching figures for “UGUCGGAGCAGAGGAUAUUACAUGAGGAUCACCCAUGUAUGAACCAAUAGCUGGAAACAGCAGUGUAAGAAGGCUGCUCCGACA”: 12.5 nM and 143 nM.
As to “UUCCUCAUAACAUGAGGAUCACCCAUGUAUUAAUAGAUAACUGAGGAUAUACUAAUAAUGUUUAUGUAGAAGGCAGAUACAGAU”, the “apparent Kd” value came out at 49.6 nM under setting [3] and 106 nM under setting [4].
For “CUGUGACGGUGCGCAAGUGGACGUAGAAGGGUCACAUGAGGAUCACCCAUGUGGGCCUGCUAUUGACAGGAUAUACGUUCGUAC”, the “apparent Kd” value amounted to 5.28 nM under setting [3] and 5 nM under setting [4].
As to “AAAGCUCAGAUAGGAUAUAUAGGAUAACUUAAGACCUAACAUGAGGAUCACCCAUGUGAUUAUUCGUAGAAGGAUCAUUGAACC”, the “apparent Kd” value under setting [1] came to 195 nM and the “apparent Kd” value under setting [2] is 209 nM.
Consider “AAGUAGGGAGGAUAUACAUAGAUACAGAUUCAUGUAGAACUACAUGAGGAUCACCCAUGUAGAAGGCCCUAAUA”, for which the “apparent Kd” value runs as follows: under setting [3], 31.6 nM; under setting [4], 193 nM.
Turning to “UGUACUAUAAGGUUAAUUGUAUAUUGAGAAGGCAUUCACAUGAGGAUCACCCAUGUAACAUGGGAUGAGGAUAUCAAUUUGUAC”, the “apparent Kd” value by setting is: under setting [1], 197 nM; under setting [2], 33.4 nM.
Turning to “UAUUUAUAGCAAGGAUAUGAUUAUUAUUAUUUAUCAGAAGGUGCACAUGAGGAUCACCCAUGUUUUACAAUUUGUAAUUUAAUU”, the “apparent Kd” value runs as follows: under setting [3], 38.6 nM; under setting [4], 25.1 nM.
For the sequence “CGCUGUCACGCAGGAUAUGCAUUGGAUUACAAUGCAGAAGGGCGAUCACAUGAGGAUCACCCAUGUGUAGACAGUGAAUAAGAG”, the “apparent Kd” value was determined as 611 nM under setting [1] and 49.6 nM under setting [2].
As to “AGAUCACAUGAGGAUCACCCAUGUCAGGAUAUCGACUGAACAGCUUCGGCUGUUCAGUCGAGAAGGGACAAUUA”, the “apparent Kd” value under setting [3] turned out to be 279 nM and the “apparent Kd” value under setting [4] is 860 nM.
Take “GGACAUCCCACAGGAUAUGCUGGACUUUGUCCAGCAGAAGGGUGAACAUGAGGAUCACCCAUGUAUAGGAUGUCCAUAUUUAAU”: the “apparent Kd” value reads like this: under setting [1], 963 nM; under setting [2], 128 nM.
For the sequence “GUACUGUAGUGAGGAUAUACGAGAUCGAUAGAUCGGCGAUCCAUUAAUACAUGAGGAUCACCCAUGUAGAAGGCACUUCAGUAC”, the “apparent Kd” value was 6.25 nM under setting [3] and 78.4 nM under setting [4].
The matching figures for “GACUUGUCAGGAUAUCUUACAUUUGCAUCUUAGUUACCAUUGGAGAAGGGACAUGAGGAUCACCCAUGUUUGGU”: 35.1 nM and 34.4 nM.
Consider “ACAUGAGGAUCACCCAUGUGAUGAUCUUCCAUGUCAUAUUUCAGAAGGCACGCAUGUUUAAUGAGUGAGGAUAUGGAAUAUGCG”, for which the “apparent Kd” value under setting [3] amounted to 802 nM and the “apparent Kd” value under setting [4] turned out to be 553 nM.
Regarding “AUACCUUAUGAGAAGGCGGUCAUGAAACAUGAUCGAGGAUAUCAUGUAAACAUGAGGAUCACCCAUGUAUGGGUAUUAUGGUAG”, the “apparent Kd” value runs as follows: under setting [1], 61.8 nM; under setting [2], 12.3 nM.
Regarding “CGCAUGCGUAGUAUUAGUUGUUGACAGGAUAUGACAUGAGGAUCACCCAUGUGUAUUAAGAAGUGUCAGAAGGGUCUCGUUGCG”, the “apparent Kd” value by setting is: under setting [3], 6.53 nM; under setting [4], 9.73 nM.
Take “AAUGUCUGAGGAUAUCGUUUUUUGUACAUGAGGAUCACCCAUGUCCAAUUUUGUAUAUUACGAGAAGGCAGUGGAA”: the “apparent Kd” value by setting is: under setting [3], 14.9 nM; under setting [4], 22.4 nM.
In the case of “GCGCUUAUACAGAAGGCCAUAUACAUGAGGAUCACCCAUGUUAUUUGGUGGAGGAUAUGUUUUUUAUUACAGGUAGUUGAGCGC”, the “apparent Kd” value runs as follows: under setting [1], 7.42 nM; under setting [2], 5.91 nM.
For “UUCAGCUCGUGAGGAUAUACAUGUGCUGGAAACAGCACUAUUGUGUUCACAUGAGGAUCACCCAUGUAGAAGGCACGAGCUGAG”, the “apparent Kd” value by setting is: under setting [3], 18.6 nM; under setting [4], 82.1 nM.
Taken in the same sequence, the figures for “UUUUUACAUGAGGAUCACCCAUGUCAGGAUAUGUUUAUAUUUUAUUAUUUUAUUUUUUACAGAAGGGACUAUUA” were 136 nM and 66.6 nM.
As for “CCUCUACAUGAGGAUCACCCAUGUGAGGAUAUGCGAGGCGCGCUCGAUGAGCACGCCGGUAGAAGGCAUGUGGU”, the “apparent Kd” value is, setting by setting: under setting [3], 23.8 nM; under setting [4], 51.6 nM.
Taken in the same sequence, the figures for “CCGGAUAUGCAGGAUAUCGUAUCGGAUACGAUACGAGAAGGGUAUACAUGAGGAUCACCCAUGUGCCUUACCGG” were 19.3 nM and 20 nM.
The matching figures for “UACUAUAAGGAGGAUAUCGUAUCGGAAACGAUACGAGAAGGCUUAACAUGAGGAUCACCCAUGUUCUUCAAUAA”: 16.6 nM and 18.3 nM.
The matching figures for “CUUGUUUAUGUAGGAUAUGCCUGGCGUGCCUUUGCAGAAGGACAUGAGGAUCACCCAUGUAGUAUGAGGCUUACCCUUGUCGCC”: 28.2 nM and 24.5 nM.
With “UAUCUAUUUAUGGGAUUAGAUUAUGAGGAUAUCAUUUUUUUAUACAUGAGGAUCACCCAUGUUUCUGAGAAGGCAUAUUUAAUA”, the “apparent Kd” value turned out to be 22.2 nM under setting [1] and 8.12 nM under setting [2].
Take “AUGCUUCACACAGGAUAUACAUGAGGAUCACCCAUGUGUCCUAAGUAGCUGACACGAGCUACGCGGUAGAAGGGUGUGAAGCAU”: the “apparent Kd” value is, setting by setting: under setting [3], 21.6 nM; under setting [4], 154 nM.
Turning to “CUCAAGUUAGGAUAUUGACGCCCAAGACGGCGUCUUGGGCACAAGAAGGGACAUGAGGAUCACCCAUGUCAAUA”, the “apparent Kd” value is, setting by setting: under setting [3], 24.1 nM; under setting [4], 27.7 nM.
Taken in the same sequence, the figures for “UCCUUGUCCUGAGGAUAUCCGCGGUUCCCAUAAGGAGAAGGCAGGACAUGAGGAUCACCCAUGUACCCAGAAAACGUGCAGAGU” were 24 nM and 156 nM.
Taken in the same sequence, the figures for “GUGACGAAUGUAGGAUAUGCUGAGGAAUACUCAGCAGAAGGACAUGAGGAUCACCCAUGUAAUCCUAAUAAUAAAUAACGUCAC” were 13 nM and 18.3 nM.
The matching figures for “GUUAGACAUGAGGAUCACCCAUGUGAGGAUAUGAUGUGAAUAAAUAAUUAAUUAAGUAUCAGAAGGCACAUAUG”: 129 nM and 149 nM.
Take “UGUAUUAAUGGAGGAUAUCGAUAUCAAACAUGAGGAUCACCCAUGUUGAGGAUCACCCAUGUCCAUGAGAAGGCUGGCGUACGU”: the “apparent Kd” value is, setting by setting: under setting [1], 45.4 nM; under setting [2], 40.9 nM.
